Compound activity as filed in PubChem.
A selection: hits, their analogues and other compounds. The true share with any hit is near 1.8%.
M4 ag = agonists of human muscarinic M4 receptor (CHRM4); P08173; CHO-K1 hM4/Gqi5, Fluo-8 calcium fluorescence; vehicle 0%, full acetylcholine response 100%; activation, % at 3 µM; 360,000 tested, 0.14% active; AID 624127;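 active = activation above the run mean over all test wells plus 3 SD, cut at about 32% in these data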;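 also: peak over basal fluorescence ratio per well then scaled between controls; 0% = DMSO wells and 100% = acetylcholine at EC100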
Target sequence (P08173 whole entry, looked up): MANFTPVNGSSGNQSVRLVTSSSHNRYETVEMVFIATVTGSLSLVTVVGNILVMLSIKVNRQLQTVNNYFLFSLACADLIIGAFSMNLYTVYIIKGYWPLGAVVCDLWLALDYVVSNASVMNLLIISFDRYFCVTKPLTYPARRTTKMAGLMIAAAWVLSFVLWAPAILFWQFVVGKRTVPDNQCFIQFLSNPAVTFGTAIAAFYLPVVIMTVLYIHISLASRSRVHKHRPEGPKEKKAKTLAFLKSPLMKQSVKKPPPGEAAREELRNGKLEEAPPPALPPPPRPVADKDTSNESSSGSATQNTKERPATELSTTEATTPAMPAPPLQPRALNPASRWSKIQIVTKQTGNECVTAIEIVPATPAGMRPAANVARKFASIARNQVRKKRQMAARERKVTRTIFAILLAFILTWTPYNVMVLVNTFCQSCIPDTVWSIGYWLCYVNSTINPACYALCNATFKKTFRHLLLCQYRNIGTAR
CHRM5 antagonist = blocks acetylcholine activation of human M5 receptor | AID 624040 | inhibition, % at 3 µM | CHO-hM5 cells, Fluo-8 calcium fluorescence, ACh EC80 | 360,000 tested, 0.59% active | P08912;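 active = inhibition above a per-plate cutoff, the mean of that plate's test compounds plus 3 SD, cut at about 27% in these data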;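 also: 0% = acetylcholine EC80 with DMSO and 100% = DMSO without agonist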
CHRM5 PAM = CHRM5 positive allosteric modulation; 360,000 tested, 0.3% active; P08912; activation, % at 3 µM; CHO-K1 hM5, Fluo-8 calcium, ACh EC20 PAM; 0% = ACh EC20, 100% = ACh EC100;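 active = activation above the run cutoff, the mean activation of all test compounds plus 3 SD, cut at about 18% in these data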
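Assay system: CHO-K1 hM5 cells. Also added: acetylcholine at EC20 concentration, added after compound. Dosing: 3 µM, single dose. Times: compound preincubation 140 s before EC20 acetylcholine addition. Signal: Fluo-8 calcium fluorescence. Measure: % activation relative to EC20 and EC100 ACh responses. Repeats: singlicate, one well per test compound.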
M4 PAM = positive allosteric modulators of human muscarinic M4 receptor. 360,000 tested, 0.4% active. activation, % at 3 µM. AID 624126. P08173. CHO-K1 hM4/Gqi5, Fluo-8 calcium fluorescence, ACh EC20; 0% = ACh EC20, 100% = maximal ACh;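 active = activation above its plate's cutoff, the mean activation of sample wells plus 3 SD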
M5 ag = agonists of human muscarinic M5 receptor (CHRM5). P08912. CHO-K1 hM5 cells, Fluo-8 calcium fluorescence; 0% DMSO wells, 100% maximal acetylcholine response. activation, % at 3 µM. 360,000 tested, 0.19% active. AID 624037;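 active = activation above the run's mean over test compounds plus 3 SD, cut at about 23% in these data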;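 also: signal is peak over basal fluorescence ratio across the kinetic read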
CHRM4 antagonist = antagonists of human muscarinic M4 receptor (CHRM4); inhibition, % at 3 µM; 360,000 tested, 0.73% active; P08173; CHO-hM4 cells, ACh EC80, Fluo-8 calcium fluorescence;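 active = inhibition above its plate's cutoff, the mean inhibition of sample wells plus 3 SD, cut at about 27% in these data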;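 also: 0% = acetylcholine EC80 with DMSO and 100% = DMSO without agonist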
* hit, by the source's call.

SMILES	M4 ag	CHRM5 antagonist	CHRM5 PAM	M4 PAM	M5 ag	CHRM4 antagonist
CCN1C(=O)[C@H]2[C@@H](c3ccc(-c4ccccc4)cc3)N3CCCC[C@@]3(C(=O)OC)[C@H]2C1=O	13.8	2.9	6.3	24.2*	4.9	-5.9
N#Cc1ccccc1OCC(=O)OCCCOC(=O)COc1ccccc1C#N	8.1	26.9*	-10.5	-7.7	-4.1	-10.3
CCN(CC)c1ccc2nc3ccccc3[n+](CC)c2c1	-0.3	-5.3	6.0	-14.0	-21.7	27.4*
O=C1CN(C(=O)c2cccc(F)c2)C(c2ccc(F)cc2)c2cc(F)ccc2N1 (centres undefined)	8.2	13.9	-22.9	-19.4	-8.1	51.9*
CSCc1ccc(C(=O)NCC(c2cccs2)N2CCOCC2)cc1 (centres undefined)	0.5	6.2	4.7	6.7	-4.4	-5.0
CC(=O)OCCNc1cc(N2CCN(C)CC2)c2noc3c2c1C(=O)c1ccccc1-3	-0.1	6.7	-4.9	3.3	1.4	-9.5
COC(=O)NNS(=O)(=O)c1ccc(C)cc1	0.0	-3.1	-0.4	-2.1	2.4	-7.0
Cc1nc2ccccc2n1CC(O)COc1ccccc1Cl (centres undefined)	10.8	24.4	-24.9	-24.9	3.5	29.7*
COc1ccc(C(=O)NC2CCc3ccccc32)cc1OC1CCN(C(C)C)CC1 (centres undefined)	1.3	28.1*	-5.7	4.5	-5.5	4.7
COC(=O)C(C)n1cnc2c(nnn2-c2cccc(OC)c2)c1=O (centres undefined)	-0.3	14.2	-7.2	-6.4	-2.7	4.4
CN(C(=O)c1cccc(C#CC(C)(C)O)c1)C1CCCN(Cc2ccccc2F)C1 (centres undefined)	2.7	-3.1	0.4	6.3	0.7	-22.7
CN(CC(=O)N1CCN(Cc2ccccc2)CC1)C(=O)Cc1cccc2ccccc12	3.4	10.0	-6.1	4.2	-5.8	-2.3
Cc1ccc(F)cc1CNC(=O)c1cc(COc2ccc3ncccc3c2)on1	24.8	55.5*	-15.9	-19.4	5.9	43.2*
O=C1/C(=C\c2cc([N+](=O)[O-])ccc2O)SC(=S)N1Cc1ccc(Cl)cc1	17.3	28.5*	-11.3	-22.6	15.7	30.0*
COc1cc2sc(-c3ccccc3OC)c(-c3ccc(OCCN4CCCCC4)cc3)c2cc1OC	11.7	13.7	-7.6	-1.5	2.0	24.7
Cc1cccc(C(=O)NC(=S)NNC(=O)Cc2ccccc2)c1	1.8	7.0	-1.9	-0.5	0.7	-3.6
CCCCC(=O)NC1(C(F)(F)F)NC(=O)N(Cc2ccccc2)C1=O (centres undefined)	1.8	5.2	2.5	-0.2	1.1	-6.5
CCCCOc1ccc(Cc2c(O)nc(SC)[nH]c2=O)cc1	4.7	29.7*	51.3*	17.8*	6.6	17.7
CC1CCN(S(=O)(=O)c2ccc(NC(=O)Cn3nnc(-c4ccccc4F)n3)cc2)CC1	4.6	31.4*	-21.6	-3.2	-3.2	-3.4
CN(C)c1cccc(C(=O)N2CCCC(CCC(=O)NCc3ccccc3F)C2)c1 (centres undefined)	0.9	-1.0	2.3	0.8	-0.9	-3.1
COCCNc1nc(NCc2cccc(OC)c2OC)c2sccc2n1	6.3	9.3	-7.3	-3.7	-0.1	-2.0
COc1cccc(N=C2NC(=O)/C(=C/c3cc([N+](=O)[O-])ccc3O)S2)c1	1.1	2.1	0.7	-9.7	0.7	5.7
CCCCCc1ccc(OCCCC[n+]2ccc(C)cc2)c(CCCCC)c1	10.7	21.8	-31.3	-24.4	-16.8	48.1*
CCOC(=O)Cc1csc(NC(=O)CCS(=O)(=O)Cc2ccccc2)n1	2.1	-8.9	3.4	3.8	6.9	-12.8
CSc1ncc(CN2CCN(CC=C(C)C)C(CCO)C2)cn1 (centres undefined)	0.6	7.0	-4.4	-5.1	-1.9	1.3
SMILES	M4 ag	CHRM5 antagonist	CHRM5 PAM	M4 PAM	M5 ag	CHRM4 antagonist
Cc1cc(C)nc(/N=C(\N)Nc2ccc(S(=O)(=O)O)cc2)n1	0.9	8.4	-1.5	-1.5	-0.2	9.2
CCC1CCCCN1C(=O)c1cc(COc2ccc3ncccc3c2)on1 (centres undefined)	21.7	41.1*	-29.4	-11.7	7.1	5.1
CN(C(=O)c1ccc(NC(=O)C2CCCN(C(=O)OC(C)(C)C)C2)cc1)C1CCC1 (centres undefined)	2.9	18.8	-6.4	-4.8	4.7	9.6
Cc1ccn2c(NCc3ccccc3)c(-c3cccs3)nc2c1	1.6	-12.1	0.7	19.6*	-9.5	-18.4
O=C(CSc1nccn1-c1ncc(C(F)(F)F)cc1Cl)c1ccc(Br)cc1	1.0	19.3	21.8*	8.2	-1.6	-6.5
CSc1ccc(CN(C)C(=O)C(c2ccccc2)c2ccccc2)cc1	4.9	2.9	-2.8	-11.0	-2.5	0.7
COc1ccc(S(=O)(=O)N2CCC(C(=O)NCCc3ccccc3)CC2)cc1OC	2.6	-1.2	4.4	1.9	1.4	-7.2
CCC1CCCCN1CCCNC(=O)c1ccc2c(c1)N(Cc1ccc(F)cc1)C(=O)c1ccccc1S2=O (centres undefined)	2.2	5.7	-8.7	-13.9	-10.8	29.4*
O=C(NNC(=O)C(c1ccccc1)c1ccccc1)c1ccccc1O	2.4	-0.4	-4.0	-3.4	1.7	-21.0
CCCCNC(=S)Nc1ccccc1Cc1ccccc1	1.4	-6.3	22.9*	-0.2	-4.8	1.3
Cc1csc(=O)n1CC(=O)Nc1ccc(Cl)c(Cl)c1	3.1	7.6	-7.5	-7.0	0.2	7.6
CCOC(=O)[C@H]1[C@H]2COc3ccc(C)cc3[C@@H]2N2C(=O)c3cc(OC)c(OC)cc3NC(=O)[C@@]12C	2.3	-1.7	-6.2	19.4	3.1	-25.9
c1ccc(C2=NNC(c3ccco3)=Nc3ccccc32)cc1	0.0	-1.0	2.3	0.7	-0.6	0.4
CCN(c1ccccc1)S(=O)(=O)c1ccc(Cl)nc1	-0.4	1.8	8.9	-0.3	-9.4	1.0
